Results from ChEMBL document CHEMBL2375226, “Bivalent angiotensin II suppresses oxidative stress-induced hyper-responsiveness of angiotensin II receptor type I” (Eur J Med Chem, 2013).
Active and inactive are the calls of the source. The calls are words filed in the database; no cut-off is given here.

Columns and labels:
[1] = tested on: HEK293; assay: Stimulation of EGFP-tagged rat AT1 receptor expressed in HEK cells assessed as increase in degree of aggregation at 5 nM under non-oxidative condition by image correlation spectroscopic analysis; type: cell-based
In short: (§1)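 HEK cells expressing EGFP-tagged AT₁R were plated at 1.5 × 10⁵ cells per glass-bottom dish. Where stated, cells were pre-treated with H₂O₂ for 3 h. Cell surfaces were imaged before and after 5 nM monovalent Ang II (or a 5 nM total 1:1 mixture) or 2.5 nM bivalent peptide. Imaging used a 488 nm laser and a 60× oil objective. Image correlation spectroscopy gave mean fluorescence intensity, cluster density and degree of aggregation versus unstimulated baseline.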

[2] = tested on: HEK293; assay: Stimulation of EGFP-tagged rat AT1 receptor expressed in HEK cells assessed as increase in degree of aggregation at 5 nM under H2O2-induced oxidative stress condition by image correlation spectroscopic analysis; type: cell-based; in short: as §1
[3] = tested on: HEK293; assay: Stimulation of EGFP-tagged rat AT1 receptor expressed in HEK cells assessed as increase in intracellular calcium level at 5 nM after 3 mins under H2O2-induced oxidative stress condition by fluorimetric assay; type: cell-based
In short: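 Before the Indo1-AM [Ca²⁺]i assay, AT₁R-HEK cells were exposed to H₂O₂ for 3 h to impose oxidative stress. They were then stimulated with 5 nM peptide, based on Ang II equivalents. Ratiometric emission at 405/490 nm (ex 338 nm) was monitored for 3 min after ligand addition. Ca²⁺ was derived by Kd-based calibration against EGTA and ionomycin ratios.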

[4] = tested on: HEK293; assay: Stimulation of EGFP-tagged rat AT1 receptor expressed in HEK cells assessed as increase in mean fluorescence intensity at 5 nM under non-oxidative condition by image correlation spectroscopic analysis relative to control; type: cell-based; in short: as §1
[5] = tested on: HEK293; assay: Stimulation of EGFP-tagged rat AT1 receptor expressed in HEK cells assessed as increase in mean fluorescence intensity at 5 nM under H2O2-induced oxidative stress condition by image correlation spectroscopic analysis relative to control; type: cell-based; in short: as §1
[6] = tested on: HEK293; assay: Stimulation of EGFP-tagged rat AT1 receptor expressed in HEK cells assessed as increase in cluster density value at 5 nM under H2O2-induced oxidative stress condition by image correlation spectroscopic analysis; type: cell-based; in short: as §1
[7] = tested on: HEK293; assay: Stimulation of EGFP-tagged rat AT1 receptor expressed in HEK cells assessed as increase in cluster density value at 5 nM under non-oxidative condition by image correlation spectroscopic analysis relative to control; type: cell-based; in short: as §1
[8] = tested on: HEK293; assay: Stimulation of EGFP-tagged rat AT1 receptor expressed in HEK cells assessed as increase in intracellular calcium level at 10 nM after 3 mins by fluorimetric assay
[9] = tested on: HEK293; assay: Stimulation of EGFP-tagged rat AT1 receptor expressed in HEK cells assessed as decrease in cluster density value at 2.5 nM under H2O2-induced oxidative stress condition by image correlation spectroscopic analysis; type: cell-based; in short: as §1
[10] = tested on: HEK293; assay: Stimulation of EGFP-tagged rat AT1 receptor expressed in HEK cells assessed as increase in degree of aggregation at 2.5 nM under H2O2-induced oxidative stress condition by image correlation spectroscopic analysis; type: cell-based; in short: as §1
[11] = tested on: HEK293; assay: Stimulation of EGFP-tagged rat AT1 receptor expressed in HEK cells assessed as change in cluster density value at 2.5 nM under non-oxidative condition by image correlation spectroscopic analysis relative to control; type: cell-based; in short: as §1
[12] = tested on: HEK293; assay: Stimulation of EGFP-tagged rat AT1 receptor expressed in HEK cells assessed as increase in intracellular calcium level at 5 nM after 3 mins under H2O2-induced oxidative stress condition by fluorimetric assay
[13] = tested on: HEK293; assay: Stimulation of EGFP-tagged rat AT1 receptor expressed in HEK cells assessed as increase in degree of aggregation at 2.5 nM under non-oxidative condition by image correlation spectroscopic analysis; type: cell-based; in short: as §1

Q: For `CC[C@H](C)[C@H](NC(=O)[C@H](Cc1ccc(O)cc1)NC(=O)[C@@H](NC(=O)[C@H](CCCNC(=N)N)NC(=O)[C@@H](N)CC(=O)O)C(C)C)C(=O)N[C@@H](Cc1cnc[nH]1)C(=O)N1CCC[C@H]1C(=O)N[C@@H](Cc1ccccc1)C(=O)O`, which Activity [1] is on record?
A: The Activity was “inactive”.

Q: And the Activity [2]?
A: Its Activity is “Active”.

Q: What about the Activity [3] of the same compound?
A: Its Activity is “Active”.

Q: What about the Activity [4] of the same compound?
A: The Activity was “Active”.

Q: And the Activity [5]?
A: The Activity was “Active”.

Q: And the Activity [6]?
A: Its Activity is “Active”.

Q: What about the Activity [7] of the same compound?
A: Its Activity is “Active”.

Q: How did the Activity [8] turn out when `CC[C@H](C)[C@H](NC(=O)[C@H](Cc1ccc(O)cc1)NC(=O)[C@@H](NC(=O)[C@H](CCCNC(=N)N)NC(=O)[C@H](CC(=O)O)NC(=O)CCCCCNc1c(OC)c(=O)c1=O)C(C)C)C(=O)N[C@@H](Cc1cnc[nH]1)C(=O)N1CCC[C@H]1C(=O)N[C@@H](Cc1ccccc1)C(=O)O` was run?
A: Its Activity is “Active”.

Q: `CC[C@H](C)[C@H](NC(=O)[C@H](Cc1ccc(O)cc1)NC(=O)[C@@H](NC(=O)[C@H](CCCNC(=N)N)NC(=O)[C@H](CC(=O)O)NC(=O)CCCCCNc1c(N[C@@H](CC(=O)O)C(=O)N[C@@H](CCCNC(=N)N)C(=O)N[C@H](C(=O)N[C@@H](Cc2ccc(O)cc2)C(=O)N[C@H](C(=O)N[C@@H](Cc2cnc[nH]2)C(=O)N2CCC[C@H]2C(=O)N[C@@H](Cc2ccccc2)C(=O)O)[C@@H](C)CC)C(C)C)c(=O)c1=O)C(C)C)C(=O)N[C@@H](Cc1cnc[nH]1)C(=O)N1CCC[C@H]1C(=O)N[C@@H](Cc1ccccc1)C(=O)O` was tested. Which Activity [9] did it give?
A: Its Activity is “inactive”.

Q: What about the Activity [10] of the same compound?
A: The Activity was “Active”.

Q: What about the Activity [11] of the same compound?
A: The Activity was “inactive”.

Q: What about the Activity [12] of the same compound?
A: The Activity was “Active”.

Q: And the Activity [13]?
A: The Activity was “Active”.
